Data: ChEMBL document CHEMBL3272018, “Synthesis of aziridinylallylaminophosphine oxides and sulfides as potential adjuvant cancer chemotherapeutic agents” (J Med Chem, 1976)
Calls of active or inactive are those of the source. The rule behind the calls is not given here.

Legend:
[1] = system: Rattus norvegicus; assay: Toxicity in rat allografted with rat Walker 256 cells intramuscularly assessed as change in body weight at 6.25 mg/kg, qd administered for 5 days; format: organism-based; parameters: dose 6.25 mg/kg, route intramuscular; conditions: in vivo, im, 120 h
Procedure, shortened: (§1)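 Walker 256 carcinoma solid-tumour system in rats (parent line, or the line resistant to cytoxan). Dosing was one injection per day for 5 days. Toxicity was taken as the average net body-weight change of the treated group minus the average net weight change of the untreated tumour-bearing controls, in grams.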

[2] = system: Rattus norvegicus; assay: Toxicity in rat allografted with rat Walker 256 cells intramuscularly assessed as change in body weight at 3.12 mg/kg, qd administered for 5 days; format: organism-based; parameters: dose 3.12 mg/kg, route intramuscular; conditions: in vivo, im, 120 h; procedure, shortened: as §1
[3] = system: Rattus norvegicus; assay: Toxicity in rat allografted with rat Walker 256 cells intramuscularly assessed as change in body weight at 1.56 mg/kg, qd administered for 5 days; format: organism-based; parameters: dose 1.56 mg/kg, route intramuscular; conditions: in vivo, im, 120 h; procedure, shortened: as §1
[4] = system: Rattus norvegicus; assay: Toxicity in rat allografted with rat Walker 256 cells intramuscularly assessed as change in body weight at 0.78 mg/kg, qd administered for 5 days; format: organism-based; parameters: dose 0.78 mg/kg, route intramuscular; conditions: in vivo, im, 120 h; procedure, shortened: as §1
[5] = system: W256; assay: Antitumor activity against rat Walker 256 cells intramuscularly allografted in rat assessed as tumor growth inhibition at 6.25 mg/kg, qd administered for 5 days relative to control; format: functional; conditions: W256, im, 120 h, route intramuscular, read-out: TGI
Procedure, shortened: (§2)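 Walker 256 carcinoma grown as a solid tumour in rats, with one injection daily for 5 days. Response is given as T/C %, the treated-group measure over the untreated-control tumour measure; a smaller value means more activity. Host toxicity is the mean net weight change of treated minus control animals, in grams.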

[6] = system: W256; assay: Antitumor activity against rat Walker 256 cells intramuscularly allografted in rat assessed as tumor growth inhibition at 3.12 mg/kg, qd administered for 5 days relative to control; format: functional; conditions: W256, im, 120 h, route intramuscular, read-out: TGI; procedure, shortened: as §2
[7] = system: W256; assay: Antitumor activity against rat Walker 256 cells intramuscularly allografted in rat assessed as tumor growth inhibition at 1.56 mg/kg, qd administered for 5 days relative to control; format: functional; conditions: W256, im, 120 h, route intramuscular, read-out: TGI
Procedure, shortened: (§3)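 Dosed once daily for 5 days. Response is tumor progression in treated (T) versus untreated control (C) animals, expressed as T/C percentage. Host weight change is reported as the average net weight change of the test group minus that of the controls, in grams.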

[8] = system: W256; assay: Antitumor activity against rat Walker 256 cells intramuscularly allografted in rat assessed as survival rate at 6.25 mg/kg, qd administered for 5 days; format: functional, organism-based; parameters: dose 6.25 mg/kg
Procedure, shortened: (§4)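 Rats bearing Walker 256 carcinoma as a solid tumor; lines 1-8 use a cytoxan-resistant Walker 256 subline. Dosed once daily for 5 days. Treated (T) and untreated control (C) groups are compared, and the response is given as T/C percentage, reflecting increase in survival time. Host weight change is the average weight change of the test group minus that of the controls, in grams.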

[9] = system: W256; assay: Antitumor activity against rat Walker 256 cells intramuscularly allografted in rat assessed as survival rate at 3.12 mg/kg, qd administered for 5 days; format: functional, organism-based; parameters: dose 3.12 mg/kg; procedure, shortened: as §4
[10] = system: W256; assay: Antitumor activity against rat Walker 256 cells intramuscularly allografted in rat assessed as survival rate at 1.56 mg/kg, qd administered for 5 days; format: functional, organism-based; parameters: dose 1.56 mg/kg; procedure, shortened: as §4
[11] = system: W256; assay: Antitumor activity against rat Walker 256 cells intramuscularly allografted in rat assessed as survival rate at 0.78 mg/kg, qd administered for 5 days; format: functional, organism-based; parameters: dose 0.78 mg/kg; procedure, shortened: as §4
[12] = system: L1210; assay: In vivo antitumor activity against mouse L1210 cells in prognostic scoring system assessed as survival rate at 5 mg/kg, qd administered for 9 days; format: functional, organism-based; parameters: dose 5 mg/kg
Procedure, shortened: (§5)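 L1210 leukaemia in mice, run as an ascites tumour system. Injections were once daily for 9 or 15 days, or as a single dose. Response is the increase in survival time, given as T/C %, treated over untreated controls; a larger value means more activity. Weight change is the treated-group mean minus the control-group mean, in grams.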

[13] = system: L1210; assay: In vivo antitumor activity against mouse L1210 cells in prognostic scoring system assessed as survival rate at 3 mg/kg, qd administered for 9 days; format: functional, organism-based; parameters: dose 3 mg/kg; procedure, shortened: as §5
[14] = system: L1210; assay: In vivo antitumor activity against mouse L1210 cells in prognostic scoring system assessed as survival rate at 1.8 mg/kg, qd administered for 9 days; format: functional, organism-based; parameters: dose 1.8 mg/kg; procedure, shortened: as §5
[15] = system: L1210; assay: In vivo antitumor activity against mouse L1210 cells in prognostic scoring system assessed as survival rate at 1 mg/kg, qd administered for 9 days; format: functional, organism-based; parameters: dose 1 mg/kg; procedure, shortened: as §5
[16] = system: W256; assay: Antitumor activity against rat Walker 256 cells intramuscularly allografted in rat assessed as tumor growth inhibition at 0.78 mg/kg, qd administered for 5 days relative to control; format: functional; conditions: W256, im, 120 h, route intramuscular, read-out: TGI; procedure, shortened: as §3
[17] = system: L1210; assay: In vivo antitumor activity against mouse L1210 cells in prognostic scoring system assessed as tumor growth inhibition at 3 mg/kg, qd administered for 9 days relative to control; format: functional; conditions: L1210, 216 h, read-out: TGI
[18] = Toxicity in rat allografted with rat Walker 256 cells intramuscularly; format: organism-based
[19] = system: W256; assay: Antitumor activity against rat Walker 256 cells intramuscularly allografted in rat assessed as tumor growth inhibition; format: functional; conditions: W256, im; procedure, shortened: as §3
[20] = Therapeutic index, ratio of LD50 for rat allografted with rat Walker 256 cells to ED10 for antitumor activity against rat Walker 256 cells intramuscularly allografted in rat; format: cell-based; conditions: read-out: TI
Procedure, shortened: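 Therapeutic index is LD50/ED10 in the Walker 256 solid tumour system. ED10 is the dose giving a 10% tumour weight reduction, with values extrapolated from dose-response data.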

[21] = system: Musca domestica; assay: Toxicity in male house fly assessed as lowest dose required to cause complete sterility administered in sugar; format: organism-based; conditions: in vivo, po
[22] = system: Musca domestica; assay: Toxicity in male house fly assessed as lowest dose required to cause complete sterility administered in food; format: organism-based; conditions: in vivo, po
[23] = system: W256; assay: Antitumor activity against rat Walker 256 cells intramuscularly allografted in rat assessed as survival rate at 12 mg/kg, qd administered for 5 days; format: functional, organism-based; parameters: dose 12 mg/kg; procedure, shortened: as §4
[24] = system: W256; assay: Antitumor activity against cytoxan-resistant rat Walker 256 cells intramuscularly allografted in rat assessed as survival rate at 25 mg/kg, qd administered for 5 days; format: functional, organism-based; parameters: dose 25 mg/kg; procedure, shortened: as §4
[25] = system: W256; assay: Antitumor activity against cytoxan-resistant rat Walker 256 cells intramuscularly allografted in rat assessed as survival rate at 12 mg/kg, qd administered for 5 days; format: functional, organism-based; parameters: dose 12 mg/kg; procedure, shortened: as §4
[26] = system: W256; assay: Antitumor activity against cytoxan-resistant rat Walker 256 cells intramuscularly allografted in rat assessed as survival rate at 6 mg/kg, qd administered for 5 days; format: functional, organism-based; parameters: dose 6 mg/kg; procedure, shortened: as §4
[27] = system: W256; assay: Antitumor activity against cytoxan-resistant rat Walker 256 cells intramuscularly allografted in rat assessed as survival rate at 3 mg/kg, qd administered for 5 days; format: functional, organism-based; parameters: dose 3 mg/kg; procedure, shortened: as §4
[28] = system: L1210; assay: In vivo antitumor activity against mouse L1210 cells in prognostic scoring system assessed as survival rate at 11 mg/kg, qd administered for 15 days; format: functional, organism-based; parameters: dose 11 mg/kg; procedure, shortened: as §5
[29] = system: L1210; assay: In vivo antitumor activity against mouse L1210 cells in prognostic scoring system assessed as survival rate at 7 mg/kg, qd administered for 15 days; format: functional, organism-based; parameters: dose 7 mg/kg; procedure, shortened: as §5
[30] = system: L1210; assay: In vivo antitumor activity against mouse L1210 cells in prognostic scoring system assessed as survival rate at 5 mg/kg, qd administered for 15 days; format: functional, organism-based; parameters: dose 5 mg/kg; procedure, shortened: as §5
[31] = system: Rattus norvegicus; assay: Toxicity in rat allografted with rat Walker 256 cells intramuscularly assessed as change in body weight at 12 mg/kg, qd administered for 5 days; format: organism-based; parameters: dose 12 mg/kg, route intramuscular; conditions: in vivo, im, 120 h; procedure, shortened: as §1
[32] = system: Rattus norvegicus; assay: Toxicity in rat allografted with cytoxan-resistant rat Walker 256 cells intramuscularly assessed as change in body weight at 25 mg/kg, qd administered for 5 days; format: organism-based; parameters: dose 25 mg/kg, route intramuscular; conditions: in vivo, im, 120 h; procedure, shortened: as §1
[33] = system: Rattus norvegicus; assay: Toxicity in rat allografted with cytoxan-resistant rat Walker 256 cells intramuscularly assessed as change in body weight at 12 mg/kg, qd administered for 5 days; format: organism-based; parameters: dose 12 mg/kg, route intramuscular; conditions: in vivo, im, 120 h; procedure, shortened: as §1
[34] = system: Rattus norvegicus; assay: Toxicity in rat allografted with cytoxan-resistant rat Walker 256 cells intramuscularly assessed as change in body weight at 6 mg/kg, qd administered for 5 days; format: organism-based; parameters: dose 6 mg/kg, route intramuscular; conditions: in vivo, im, 120 h; procedure, shortened: as §1
[35] = system: Rattus norvegicus; assay: Toxicity in rat allografted with cytoxan-resistant rat Walker 256 cells intramuscularly assessed as change in body weight at 3 mg/kg, qd administered for 5 days; format: organism-based; parameters: dose 3 mg/kg, route intramuscular; conditions: in vivo, im, 120 h; procedure, shortened: as §1
[36] = system: L1210; assay: In vivo antitumor activity against mouse L1210 cells in prognostic scoring system assessed as survival rate at 3 mg/kg, qd administered for 15 days; format: functional, organism-based; parameters: dose 3 mg/kg; procedure, shortened: as §5
[37] = system: W256; assay: Antitumor activity against rat Walker 256 cells intramuscularly allografted in rat assessed as tumor growth inhibition at 12 mg/kg, qd administered for 5 days relative to control; format: functional; conditions: W256, im, 120 h, route intramuscular, read-out: TGI; procedure, shortened: as §2
[38] = system: W256; assay: Antitumor activity against cytoxan-resistant rat Walker 256 cells intramuscularly allografted in rat assessed as tumor growth inhibition at 25 mg/kg, qd administered for 5 days relative to control; format: functional; conditions: W256, im, 120 h, route intramuscular, read-out: TGI; procedure, shortened: as §3
[39] = system: W256; assay: Antitumor activity against cytoxan-resistant rat Walker 256 cells intramuscularly allografted in rat assessed as tumor growth inhibition at 12 mg/kg, qd administered for 5 days relative to control; format: functional; conditions: W256, im, 120 h, route intramuscular, read-out: TGI; procedure, shortened: as §3
[40] = system: W256; assay: Antitumor activity against cytoxan-resistant rat Walker 256 cells intramuscularly allografted in rat assessed as tumor growth inhibition at 6 mg/kg, qd administered for 5 days relative to control; format: functional; conditions: W256, im, 120 h, route intramuscular, read-out: TGI; procedure, shortened: as §3
[41] = system: W256; assay: Antitumor activity against cytoxan-resistant rat Walker 256 cells intramuscularly allografted in rat assessed as tumor growth inhibition at 3 mg/kg, qd administered for 5 days relative to control; format: functional; conditions: W256, im, 120 h, route intramuscular, read-out: TGI; procedure, shortened: as §3
[42] = system: L1210; assay: In vivo antitumor activity against mouse L1210 cells in prognostic scoring system […] at 5 mg/kg, qd administered for 15 days relative to control; format: functional; conditions: L1210, 360 h, read-out: TGI

Compound: C=CCN(CC=C)P(=O)(N1CC1C)N1CC1C (stereo not given)
- Activity [1]: -28 g
- Activity [2]: -15 g
- Activity [3]: -22 g
- Activity [4]: -8 g
- inhibition in vivo at 6.25 mg/kg [5]: 3%
- inhibition in vivo at 3.12 mg/kg [6]: 0%
- inhibition in vivo at 1.56 mg/kg [7]: 5%
- Activity [8]: Active
- Activity [9]: Active
- Activity [10]: Active
- Activity [11]: Active
- Activity [12]: Active
- Activity [13]: Active
- Activity [14]: Active
- Activity [15]: Active
- inhibition in vivo at 0.78 mg/kg [16]: 24%
- inhibition in vivo at 3 mg/kg [17]: 172%
- LD50 [18]: 22 mg/kg
- ED10 [19]: 3.5 mg/kg
- selectivity ratio [20]: 9
- Activity [21]: 0.5%
- Activity [22]: 0.25%

Compound: C=CCN(CC=C)P(=O)(N(CC=C)CC=C)N1CC1
- Activity [23]: Active
- Activity [24]: Active
- Activity [25]: Active
- Activity [26]: Active
- Activity [27]: Active
- Activity [28]: Active
- Activity [29]: Active
- Activity [30]: Active
- Activity [31]: -1 g
- Activity [32]: -28 g
- Activity [33]: -4 g
- Activity [34]: -7 g
- Activity [35]: -1 g
- Activity [36]: Active
- inhibition in vivo at 12 mg/kg [37]: 0%
- inhibition in vivo at 25 mg/kg [38]: 52%
- inhibition in vivo at 12 mg/kg [39]: 66%
- inhibition in vivo at 6 mg/kg [40]: 70%
- inhibition in vivo at 3 mg/kg [41]: 84%
- inhibition in vivo at 5 mg/kg [42]: 155%
- LD50 [18]: 75 mg/kg
- ED10 [19]: 2.5 mg/kg
- selectivity ratio [20]: 30
